TRPC4 inh – inhibitors of mouse TRPC4 channel; AID 2247; B-score at 10 µM; HEK293 TRPC4beta/mu-opioid, DAMGO-evoked Fluo4 calcium flux; stronger effect = lower value; hit rate 0.39% among 300,000; Q9QUQ5;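 active = B-score over 3 SD under the library average, no early fluorescence shift, positive overall ratio signal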
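Assay system: HEK293 cells with stable TRPC4beta plus mu-opioid receptor expression; Probe or stimulus: DAMGO in two steps, submaximal then maximal; Dosing: single-point compound dosing; Measured by: Fluo4 calcium-dye fluorescence, kinetic read; Read-out basis: B score from integrated Fluo4 fluorescence ratio.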
TRPC6 inhibitor – blocks the mouse TRPC6 cation channel | Q61143 | HEK293-TRPC6, membrane potential dye, ACh-evoked depolarization; stronger effect = lower value | B-score at 10 µM | hit rate 1.1% among 310,000 | AID 2553;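 active = B-score under library mean minus 3 SD, initial fluorescence not abnormally high, positive integrated signal ratio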;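 note: B-score derived from integrated fluorescence ratio over the kinetic read; more negative B-score means stronger inhibition of depolarization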
TRPC4 act – TRPC4 (mouse) channel activation | Q9QUQ5 | B-score at 10 µM | HEK293 TRPC4beta/mu-opioid, Fluo4 calcium fluorescence; stronger effect = higher value | AID 2237 | hit rate 0.49% among 310,000;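 active = B-score above 5 SD of library B-scores, and initial fluorescence ratio not above library mean plus 5 SD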;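 note: positive B-score marks a calcium rise read as TRPC4 activation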
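Incubation: 45 min room-temperature Fluo4 loading, 110 s read / System: HEK293 cells stably co-expressing mouse TRPC4beta and mu-opioid receptor / Signal: Fluo4 fluorescence, kinetic / Control set: buffer (low) and maximal DAMGO (high) / Measure: integrated baseline-normalised fluorescence ratio, converted to per-well B score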
TRPC4 PAM – allosterically enhances the mouse TRPC4 cation channel; Q9QUQ5; HEK293 TRPC4beta/mu-opioid, DAMGO EC20, Fluo-4 Ca2+ flux; stronger effect = higher value; B-score at 10 µM; hit rate 0.42% among 310,000;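 active = B-score of calcium response area above 5 SD of library B-scores, with initial fluorescence ratio within 5 SD of library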;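 note: B-score of integrated fluorescence ratio over time as area under calcium response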
TRPC6 act – mouse TRPC6 channel activation; B-score at 10 µM; hit rate 0.13% among 310,000; Q61143; HEK293-TRPC6 membrane potential dye fluorescence; stronger effect = higher value;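 active = B-score of the integrated fluorescence ratio above library mean plus 3 SD, and starting fluorescence ratio within library mean plus 5 SD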;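 note: higher score means more depolarization so channel activation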
TRPC4 sel inh 2 – mouse TRPC4 off-target activity of TRPC6 inhibitors, second screen; shares compounds with TRPC6 inhibitor; HEK293 TRPC4/MOR, membrane potential dye fluorescence; channel activated by saturating DAMGO dose; inhibition, % at 10 µM; hit rate 42% among 920; AID 2776;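 active = compounds whose fluorescence signal differed from control wells by over 3 SD, either direction, in both duplicate plates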
TRPC4 spec – tests whether TRPC6 inhibitors also affect mouse TRPC4; shares compounds with TRPC6 inhibitor; HEK293 TRPC4/mu-opioid, membrane potential fluorescence; activity change, negative = inhibition, % at 10 µM; hit rate 61% among 920;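 active = rise or fall in signal beyond 3 SD of buffer-only wells in both replicate plates, either sign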;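 note: integrated kinetic ratio of fluorescence range over baseline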
HEK293 MPD ctr 2-1 – second counter-screen for TRPC6 inhibitors: parental HEK293 cells. hit rate 31% among 920. shares compounds with TRPC6 inhibitor. signal change vs control, % at 10 µM. parental HEK293 membrane potential dye fluorescence; maximal acetylcholine challenge after compound addition. AID 2779;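 active = membrane potential signal moving either way by over 3 SD of the maximum-effect control, in both duplicate plates, meaning non-specific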
HEK293 MPD ctr-1 – counter-screen for TRPC6 inhibitors: effect in parental HEK293 cells. hit rate 60% among 920. parental HEK293 membrane potential dye fluorescence. membrane potential signal change, % at 10 µM. shares compounds with TRPC6 inhibitor;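 active = membrane potential signal shifting up or down by more than 3 SD of buffer-only wells, on both duplicate plates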
HEK293 MPD ctr-2 – counter-screen for TRPC6 modulators: effect in parental HEK293 cells. AID 488924. membrane potential dye fluorescence. hit rate 51% among 2,400. membrane potential signal change, % at 10 µM. shares compounds with TRPC6 inhibitor;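 active = membrane potential signal moves up or down beyond 5 SD from buffer-only wells, on both duplicate plates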
HEK293 MPD ctr 2-2 – second counter-screen for TRPC6 modulators: effect in parental HEK293 cells | AID 488926 | hit rate 14% among 2,400 | inhibition, % at 10 µM | membrane potential dye fluorescence; after compound, maximal acetylcholine stimulation | shares compounds with TRPC6 inhibitor;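 active = membrane potential signal drops by more than 5 SD from the mean control signal, in both duplicate plates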;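 note: plate controls were acetylcholine ECmax control wells for no effect and buffer only wells for full effect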
TRPC4 ctr mod – mouse TRPC4 off-target activity of TRPC6 modulators. shares compounds with TRPC6 inhibitor. hit rate 69% among 2,400. percent change from control (negative = decrease, positive = increase), % at 10 µM. AID 488927. HEK293 TRPC4/mu-opioid, membrane potential fluorescence;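 active = membrane potential signal moved up or down beyond 5 SD of buffer control wells, in both duplicate plates, actives on both sides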;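 note: plate controls were assay buffer wells for no effect and DAMGO maximal-effect wells for full effect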
TRPC4 ctr inh 2 – mouse TRPC4 off-target activity of TRPC6 modulators, second screen; hit rate 55% among 2,400; inhibition, % at 10 µM; AID 488928; HEK293 TRPC4/mu-opioid, membrane potential dye fluorescence; stimulated with maximal-effect DAMGO; shares compounds with TRPC6 inhibitor;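 active = drop in membrane potential signal beyond 5 SD of the control wells in both duplicate plates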;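 note: TRPC4 counter screen for TRPC6 hits run under conditions tuned for TRPC6 not TRPC4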
TRPC6 inh conf – confirmation of mouse TRPC6 inhibitors | shares compounds with TRPC6 inhibitor | HEK293-TRPC6, membrane potential dye, ACh-evoked depolarization | inhibition, % at 10 µM | hit rate 43% among 3,300 | AID 488960;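 active = fluorescence ratio falls more than 5 SD below the full-stimulation control mean, in both duplicate runs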;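 note: integrated fluorescence ratio of peak minus minimum over baseline after agonist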
TRPC6 act conf – confirmation of mouse TRPC6 activators; shares compounds with TRPC6 inhibitor; HEK293-TRPC6 membrane potential dye fluorescence, FDSS; activation, % at 10 µM; hit rate 11% among 2,800;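 active = ratio signal rise beyond 5 SD above unstimulated control wells' mean, seen in both duplicate runs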;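 note: plate controls were buffer EC0 wells for no effect and acetylcholine ECmax response for full effect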
* hit, by the source's call. Hits are enriched below; roughly 2.3% of the tested compounds scored in any of these assays.

What do the screens show for `CC(C)(C)c1ccc(OCCCNC2CCCC2)cc1`?
TRPC4 inh: inactive; TRPC6 inhibitor: -5.8*; TRPC4 act: inactive; TRPC4 PAM: inactive; TRPC6 act: inactive; HEK293 MPD ctr-2: 209%*; HEK293 MPD ctr 2-2: 62%*; TRPC4 ctr mod: 47%*; TRPC4 ctr inh 2: 40%*; TRPC6 inh conf: 66%*

How did Cc1nnc(SCCn2c(N3CCCCC3)nc3c2c(=O)n(C)c(=O)n3C)s1 do in these assays?
TRPC4 inh: inactive; TRPC6 inhibitor: inactive; TRPC4 act: inactive; TRPC4 PAM: inactive; TRPC6 act: inactive

How did CC(C)N(Cc1ccccc1)C(=O)CN1C(=O)NC(Cc2ccccc2)(c2ccccc2)C1=O (stereo unspecified) do in these assays?
TRPC4 inh: inactive; TRPC6 inhibitor: inactive; TRPC4 act: inactive; TRPC4 PAM: inactive; TRPC6 act: inactive

What do the screens show for `Cc1cc(N2CCOCC2)nc(NCc2ccccc2)n1`?
TRPC4 inh: inactive; TRPC6 inhibitor: inactive; TRPC4 act: inactive; TRPC4 PAM: inactive; TRPC6 act: inactive

Results for Cc1occc1C(=O)N1CCCC(N2CCN(c3ccccc3F)CC2)C1 (stereo unspecified) ?
TRPC4 inh: inactive; TRPC6 inhibitor: inactive; TRPC4 act: inactive; TRPC4 PAM: inactive; TRPC6 act: inactive

How did CC(NC(=O)c1ccc(F)cc1)c1ccc2c(c1)CCCC2 (stereo unspecified) do in these assays?
TRPC4 inh: inactive; TRPC6 inhibitor: -6.1*; TRPC4 act: inactive; TRPC4 PAM: inactive; TRPC6 act: inactive; HEK293 MPD ctr-2: inactive; HEK293 MPD ctr 2-2: inactive; TRPC4 ctr mod: inactive; TRPC4 ctr inh 2: inactive; TRPC6 inh conf: inactive; TRPC6 act conf: inactive

Results for CC(C)C(NC(=O)c1c(F)cccc1F)C(=O)NCC(c1ccccc1)N(C)C (stereo unspecified) ?
TRPC4 inh: inactive; TRPC6 inhibitor: -5.1*; TRPC4 act: inactive; TRPC4 PAM: inactive; TRPC6 act: inactive; HEK293 MPD ctr-2: inactive; HEK293 MPD ctr 2-2: inactive; TRPC4 ctr mod: 55%*; TRPC4 ctr inh 2: 58%*; TRPC6 inh conf: inactive

Results for Cc1ccccc1OCC(=O)NCCC1=CCCCC1 ?
TRPC4 inh: inactive; TRPC6 inhibitor: -5.7*; TRPC4 act: inactive; TRPC4 PAM: inactive; TRPC6 act: inactive; HEK293 MPD ctr-2: inactive; HEK293 MPD ctr 2-2: inactive; TRPC4 ctr mod: 14%*; TRPC4 ctr inh 2: inactive; TRPC6 inh conf: inactive; TRPC6 act conf: inactive

Compound activity (PubChem)
